Assay results reported in article PMC12495087 (ESMO Open, 2025).

Test: phase I study BOS172738-01: safety and tolerability
Type: in vivo, human
Conditions: for patients who discontinued study treatment due to AEs: interim cut-off
How it was run: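 Patients received at least one dose of oral drug given once daily in 28-day cycles. Part A escalated 10–150 mg, by accelerated titration (dose doubling) and then 3+3 Fibonacci steps; part B used 75 mg. AEs were graded by CTCAE v4.03 from first dose to 31 days after last dose. DLTs counted in cycle 1. Missing causality was scored as related and missing grade as grade 3.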

[1] = part A, all dose levels, n = 67
[2] = part B, RET gene-fusion NSCLC, 75 mg, n = 20
[3] = part B, RET gene-mutant MTC, 75 mg, n = 7

Structure (SMILES): COc1cc2cc(-c3ccc(CC(=O)Nc4cc(C(C)(C)C(F)(F)F)no4)cn3)cnc2cc1OC [BOS172738]
- TEAE related to BOS, any [1]: 61 (91) n (%)
- TEAE related to BOS, grade ≥3 [1]: 39 (58) n (%)
- patients who discontinued study treatment due to AEs (part A, % of 69 screened): 18 (26%) n (%)
- Any TEAE (part B total, n = 50): 50 (100) n (%)
- Any TEAE leading to BOS discontinuation (part B total, n = 50): 7 (14) n (%)
- Any TEAE leading to BOS dose interruption (part B total, n = 50): 33 (66) n (%)
- Any TEAE leading to BOS dose reduction (part B total, n = 50): 10 (20) n (%)
- Any TEAE leading to study discontinuation (part B total, n = 50): 7 (14) n (%)
- Any TEAE related to BOS leading to BOS discontinuation (part B total, n = 50): 2 (4) n (%)
- Any TEAE related to BOS leading to study discontinuation (part B total, n = 50): 1 (2) n (%)
- Any TEAE resulting in death (part B total, n = 50): 2 (4) n (%)
- Any TEAE, grade ≥3 (part B total, n = 50): 41 (82) n (%)
- Serious TEAEs related to BOS (part B total, n = 50): 2 (4) n (%)
- Serious TEAEs, any (part B total, n = 50): 28 (56) n (%)
- TEAE related to BOS, CTCAE grade ≥3: Anemia (part B total, n = 50): 3 (6) n (%)
- TEAE related to BOS, CTCAE grade ≥3: Asthenia (part B total, n = 50): 0 n (%)
- TEAE related to BOS, CTCAE grade ≥3: Blood creatinine phosphokinase increased (part B total, n = 50): 10 (20) n (%)
- TEAE related to BOS, CTCAE grade ≥3: Diarrhea (part B total, n = 50): 0 n (%)
- TEAE related to BOS, CTCAE grade ≥3: Hypophosphatemia (part B total, n = 50): 3 (6) n (%)
- TEAE related to BOS, CTCAE grade ≥3: Lymphopenia (part B total, n = 50): 2 (4) n (%)
- TEAE related to BOS, CTCAE grade ≥3: Muscular weakness (part B total, n = 50): 0 n (%)
- TEAE related to BOS, CTCAE grade ≥3: Myositis (part B total, n = 50): 0 n (%)
- TEAE related to BOS, CTCAE grade ≥3: Neutropenia (part B total, n = 50): 0 n (%)
- TEAE related to BOS, CTCAE grade ≥3: Neutrophil count decreased (part B total, n = 50): 7 (14) n (%)
- TEAE related to BOS, any (part B total, n = 50): 38 (76) n (%)
- TEAE related to BOS, grade ≥3 (part B total, n = 50): 24 (48) n (%)
- Any TEAE (part B, Other, 75 mg, n = 23): 23 (100) n (%)
- Any TEAE leading to BOS discontinuation (part B, Other, 75 mg, n = 23): 5 (22) n (%)
- Any TEAE leading to BOS dose interruption (part B, Other, 75 mg, n = 23): 11 (48) n (%)
- Any TEAE leading to BOS dose reduction (part B, Other, 75 mg, n = 23): 4 (17) n (%)
- Any TEAE leading to study discontinuation (part B, Other, 75 mg, n = 23): 3 (13) n (%)
- Any TEAE related to BOS leading to BOS discontinuation (part B, Other, 75 mg, n = 23): 1 (4) n (%)
- Any TEAE related to BOS leading to study discontinuation (part B, Other, 75 mg, n = 23): 0 n (%)
- Any TEAE resulting in death (part B, Other, 75 mg, n = 23): 1 (4) n (%)
- Any TEAE, grade ≥3 (part B, Other, 75 mg, n = 23): 16 (70) n (%)
- Serious TEAEs related to BOS (part B, Other, 75 mg, n = 23): 1 (4) n (%)
- Serious TEAEs, any (part B, Other, 75 mg, n = 23): 17 (74) n (%)
- TEAE related to BOS, CTCAE grade ≥3: Anemia (part B, Other, 75 mg, n = 23): 1 (4) n (%)
- TEAE related to BOS, CTCAE grade ≥3: Asthenia (part B, Other, 75 mg, n = 23): 0 n (%)
- TEAE related to BOS, CTCAE grade ≥3: Blood creatinine phosphokinase increased (part B, Other, 75 mg, n = 23): 0 n (%)
- TEAE related to BOS, CTCAE grade ≥3: Diarrhea (part B, Other, 75 mg, n = 23): 0 n (%)
- TEAE related to BOS, CTCAE grade ≥3: Hypophosphatemia (part B, Other, 75 mg, n = 23): 1 (4) n (%)
- TEAE related to BOS, CTCAE grade ≥3: Lymphopenia (part B, Other, 75 mg, n = 23): 1 (4) n (%)
- TEAE related to BOS, CTCAE grade ≥3: Muscular weakness (part B, Other, 75 mg, n = 23): 0 n (%)
- TEAE related to BOS, CTCAE grade ≥3: Myositis (part B, Other, 75 mg, n = 23): 0 n (%)
- TEAE related to BOS, CTCAE grade ≥3: Neutropenia (part B, Other, 75 mg, n = 23): 0 n (%)
- TEAE related to BOS, CTCAE grade ≥3: Neutrophil count decreased (part B, Other, 75 mg, n = 23): 1 (4) n (%)
- TEAE related to BOS, any (part B, Other, 75 mg, n = 23): 11 (48) n (%)
- TEAE related to BOS, grade ≥3 (part B, Other, 75 mg, n = 23): 4 (17) n (%)
- Any TEAE [2]: 20 (100) n (%)
- Any TEAE leading to BOS discontinuation [2]: 1 (5) n (%)
- Any TEAE leading to BOS dose interruption [2]: 17 (85) n (%)
- Any TEAE leading to BOS dose reduction [2]: 4 (20) n (%)
- Any TEAE leading to study discontinuation [2]: 3 (15) n (%)
- Any TEAE related to BOS leading to BOS discontinuation [2]: 0 n (%)
- Any TEAE related to BOS leading to study discontinuation [2]: 0 n (%)
- Any TEAE resulting in death [2]: 1 (5) n (%)
- Any TEAE, grade ≥3 [2]: 19 (95) n (%)
- Serious TEAEs related to BOS [2]: 1 (5) n (%)
- Serious TEAEs, any [2]: 9 (45) n (%)
- TEAE related to BOS, CTCAE grade ≥3: Anemia [2]: 2 (10) n (%)
- TEAE related to BOS, CTCAE grade ≥3: Asthenia [2]: 0 n (%)
- TEAE related to BOS, CTCAE grade ≥3: Blood creatinine phosphokinase increased [2]: 8 (40) n (%)
- TEAE related to BOS, CTCAE grade ≥3: Diarrhea [2]: 0 n (%)
- TEAE related to BOS, CTCAE grade ≥3: Hypophosphatemia [2]: 0 n (%)
- TEAE related to BOS, CTCAE grade ≥3: Lymphopenia [2]: 1 (5) n (%)
- TEAE related to BOS, CTCAE grade ≥3: Muscular weakness [2]: 0 n (%)
- TEAE related to BOS, CTCAE grade ≥3: Myositis [2]: 0 n (%)
- TEAE related to BOS, CTCAE grade ≥3: Neutropenia [2]: 0 n (%)
- TEAE related to BOS, CTCAE grade ≥3: Neutrophil count decreased [2]: 5 (25) n (%)
- TEAE related to BOS, any [2]: 20 (100) n (%)
- TEAE related to BOS, grade ≥3 [2]: 14 (70) n (%)
- Any TEAE [3]: 7 (100) n (%)
- Any TEAE leading to BOS discontinuation [3]: 1 (14) n (%)
- Any TEAE leading to BOS dose interruption [3]: 5 (71) n (%)
- Any TEAE leading to BOS dose reduction [3]: 2 (29) n (%)
- Any TEAE leading to study discontinuation [3]: 1 (14) n (%)
- Any TEAE related to BOS leading to BOS discontinuation [3]: 1 (14) n (%)
- Any TEAE related to BOS leading to study discontinuation [3]: 1 (14) n (%)
- Any TEAE resulting in death [3]: 0 n (%)
- Any TEAE, grade ≥3 [3]: 6 (86) n (%)
- Serious TEAEs related to BOS [3]: 0 n (%)
- Serious TEAEs, any [3]: 2 (29) n (%)
- TEAE related to BOS, CTCAE grade ≥3: Anemia [3]: 0 n (%)
- TEAE related to BOS, CTCAE grade ≥3: Asthenia [3]: 0 n (%)
- TEAE related to BOS, CTCAE grade ≥3: Blood creatinine phosphokinase increased [3]: 2 (29) n (%)
- TEAE related to BOS, CTCAE grade ≥3: Diarrhea [3]: 0 n (%)
- TEAE related to BOS, CTCAE grade ≥3: Hypophosphatemia [3]: 2 (29) n (%)
- TEAE related to BOS, CTCAE grade ≥3: Lymphopenia [3]: 0 n (%)
- TEAE related to BOS, CTCAE grade ≥3: Muscular weakness [3]: 0 n (%)
- TEAE related to BOS, CTCAE grade ≥3: Myositis [3]: 0 n (%)
- TEAE related to BOS, CTCAE grade ≥3: Neutropenia [3]: 0 n (%)
- TEAE related to BOS, CTCAE grade ≥3: Neutrophil count decreased [3]: 1 (14) n (%)
- TEAE related to BOS, any [3]: 7 (100) n (%)
- TEAE related to BOS, grade ≥3 [3]: 6 (86) n (%)
- patients who discontinued study treatment due to AEs (part B, % of 54 screened): 7 (13%) n (%)
- BOS172738-related TEAEs (parts A and B, final cut-off): 85%
- BOS172738-related TEAEs, grade ≥3 (parts A and B, final cut-off): 54%
- BOS172738-related grade ≥3 anemia (parts A and B, final cut-off): 9%
- BOS172738-related grade ≥3 blood creatine phosphokinase increased (parts A and B, final cut-off): 25%
- BOS172738-related grade ≥3 neutrophil count decreased (parts A and B, final cut-off): 10%
- patients with at least one TEAE (parts A and B, final data cut-off): 100%
- elevated blood creatine phosphokinase leading to dose interruption (pooled data): 28%
- elevated blood creatine phosphokinase leading to dose reduction (pooled data): 17%
- elevated blood creatine phosphokinase leading to treatment discontinuation (pooled data): 2%
